Measurements: ChEMBL document CHEMBL1921724, “In search of a cytostatic agent derived from the alkaloid lycorine: synthesis and growth inhibitory properties of lycorine derivatives” (Bioorg Med Chem, 2011)

Assays:
[1] = Growth inhibition of pro-apoptotic stimuli-sensitive human Hs683 cells after 72 hrs by MTT assay; assay type: functional; conditions: Hs 683, 72 h
Outline: (§1)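 Cells seeded at 10,000 to 40,000 cells/mL depending on cell type and allowed to attach for 24 h. They were then cultured 72 h with or without compound (untreated control). Living cells were measured by MTT reduction to formazan, read at 570 nm against a 630 nm reference. GI50 was derived from the growth levels.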

MCF7 = assay: Growth inhibition of human MCF7 cells after 72 hrs by MTT assay; assay type: functional; conditions: MCF7, 72 h
B16-F10 = assay: Growth inhibition of pro-apoptotic stimuli-sensitive mouse B16F10 cells after 72 hrs by MTT assay; assay type: functional; conditions: B16-F10, 72 h; outline: as §1
[2] = Growth inhibition of pro-apoptotic stimuli-resistant human U373 cells after 72 hrs by MTT assay; assay type: functional, U-373MG ATCC; conditions: U373 MG; outline: as §1
T98G = assay: Growth inhibition of pro-apoptotic stimuli-resistant human T98G cells after 72 hrs by MTT assay; assay type: functional; outline: as §1
A549 = assay: Growth inhibition of pro-apoptotic stimuli-resistant human A549 cells after 72 hrs by MTT assay; assay type: functional; conditions: A549, 72 h; outline: as §1
SK-MEL-28 = assay: Growth inhibition of pro-apoptotic stimuli-resistant human SK-MEL-28 cells after 72 hrs by MTT assay; assay type: functional; conditions: SK-MEL-28, 72 h; outline: as §1
PC-3 = assay: Growth inhibition of human PC3 cells after 72 hrs by MTT assay; assay type: functional; conditions: PC-3, 72 h
[3] = Chemical stability of the compound at pH 5 to 7.4; assay type: physicochemical; conditions: buffer
[4] = Ratio of lycorine GI50 to compound GI50 for pro-apoptotic stimuli-resistant human U373 cells after 72 hrs by MTT assay; assay type: functional, U-373MG ATCC

| Structure (SMILES) | GI50 [1] [µM] | GI50 (MCF7) [µM] | GI50 (B16-F10) [µM] | GI50 [2] [µM] | GI50 (T98G) [µM] | GI50 (A549) [µM] | GI50 (SK-MEL-28) [µM] | GI50 (PC-3) [µM] | Stability [3] [days] | RatioGI50 [4] |
| --- | --- | --- | --- | --- | --- | --- | --- | --- | --- | --- |
| CCCCCCCCCCCCCCCC(=O)O[C@H]1[C@H]2c3cc4c(cc3CN3CCC(=C[C@@H]1O)[C@H]23)OCO4 | 27 | 32 | 28 | 24 | 7 | 26 | 35 | 29 | 3 |  |
| CCCCCCCCCCCCCCCCCC(=O)O[C@H]1[C@H]2c3cc4c(cc3CN3CCC(=C[C@@H]1O)[C@H]23)OCO4 | 24 | 38 | 23 | 8 | 16 | 23 | 34 | 26 | 3 |  |
| CCCCCCCC/C=C\CCCCCCCC(=O)O[C@H]1[C@H]2c3cc4c(cc3CN3CCC(=C[C@@H]1O)[C@H]23)OCO4 | 14 | 30 | 21 | 4 | 0.8 | 14 | 30 | 22 | 3 |  |
| CC/C=C\C/C=C\C/C=C\C/C=C\C/C=C\C/C=C\CCC(=O)O[C@H]1[C@H]2c3cc4c(cc3CN3CCC(=C[C@@H]1O)[C@H]23)OCO4 | 20 | 21 | 18 | 8 | 3 | 15 | 25 | 19 | 3 |  |
| CC(C)(C)OC(=O)O[C@H]1[C@H]2c3cc4c(cc3CN3CCC(=C[C@@H]1OC(=O)OC(C)(C)C)[C@H]23)OCO4 | 9 | 5 | 4 | 4 | 4 | 3 | 20 | 22 |  |  |
| CCOC(=O)C[C@@]12C=C[C@@H](OC(C)=O)[C@H]3c4cc5c(cc4CN(CC1)[C@@H]32)OCO5 | > 100 | > 100 | 79 | > 100 | > 100 | > 100 | > 100 | > 100 |  |  |
| CCC(=O)O[C@H]1[C@H]2c3cc4c(cc3CN3CCC(=C[C@@H]1OC(=O)CC)[C@H]23)OCO4 | 8 | 22 | 29 | 3 | 0.6 | 4 | 43 | 41 |  |  |
| C=CCO[C@H]1[C@H]2c3cc4c(cc3CN3CCC(=C[C@@H]1OCC=C)[C@H]23)OCO4 [DIALLYLLYCORINE] | 2 | 0.2 | 4 | 0.03 | 4 | 4 | 6 | 1 |  | 100 |
| O[C@H]1[C@H]2c3cc4c(cc3CN3CCC(=C[C@@H]1O)[C@H]23)OCO4 [LYCORINE] | 0.9 | 4 | 2 | 3 | 3 | 0.9 | 4 | 4 |  |  |
